Rows were chosen to be rich in hits. Some 2.9% of all compounds tested hit in one or more screens of this group.
Cneo AK release: Cryptococcus neoformans lysis via adenylate kinase release; AID 651654; 360,000 tested, 0.2% active; C. neoformans lysis, adenylate kinase release luminescence, 4 h; normalised: neutral wells 0, clomiphene wells 100; lysis activity, % at 15 µM;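 active = mean lysis activity across replicates of at least 80%, whatever share of replicates individually reach that level; inactive = mean lysis activity below 80%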
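Material – log-phase Cryptococcus neoformans yeast cells · Input – 5 × 10^6 yeast cells/mL · Medium – fresh YPD growth medium · Doses – single compound concentration per well · Timing – static 4 h at 37 °C with compound, 1 h detection · Detection – adenylate kinase release luminescence · Read-out – signal increase indicating cell lysis · Control set – Clomiphene as positive lysis control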
PGC1a acetyl inh: modulators of PGC1a acetylation. U2OS PGC1a acetylation, AlphaScreen anti-acetyl-lysine; with virally co-expressed GCN5 acetyltransferase. inhibition, % at 15.6 µM. 350,000 tested, 0.17% active;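 active = every replicate shows inhibition of at least 40%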
PglD inh: inhibitors of Campylobacter jejuni PglD acetyltransferase | purified PglD enzyme, DTNB colorimetric CoA detection | inhibition, % at 12.5 µM | 360,000 tested, 0.098% active | AID 602405; in the data active = inhibition above about 16%, passing the limit was not always enough
rRNA inh HTS: inhibits bacterial ribosomal RNA function over humanized ribosomes; E. coli WT GFP vs humanized-ribosome RFP mutants, fluorescence, 24 h; active compounds read low; DMSO median 0, no signal -100; GFP signal change (wild-type ribosome), % (no concentration beside the values); 350,000 tested, 1.6% active;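 active = significant combined selectivity score with lowered wild-type GFP, culture density cut under 30%, mutant RFP and density less affected; inactive = any of these conditions unmet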
FGF22 binding: FGF22 (human) thermal shift binding; Q9HCT0; activity (Tm shift, normalised), % at 9.99 µM; 340,000 tested, 1.5% active; AID 651658; recombinant FGF22 thermal shift, SYPRO orange fluorescence; percent of sucrose octasulfate shift, DMSO zero;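 active = mean Tm shift, scaled 0 neutral to 100 positive control, at about 1.3% or above, every replicate too, limit read from the data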
Target sequence (Q9HCT0 whole entry, looked up): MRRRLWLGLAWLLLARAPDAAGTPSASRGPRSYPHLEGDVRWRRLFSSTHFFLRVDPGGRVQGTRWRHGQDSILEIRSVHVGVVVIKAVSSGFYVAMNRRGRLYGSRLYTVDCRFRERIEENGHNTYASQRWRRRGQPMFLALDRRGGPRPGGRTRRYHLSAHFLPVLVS
Vif imaging: blocks HIV Vif function; inhibition, % at 7.49 µM; 340,000 tested, 0.35% active; HEK293T cells, Vif self-association by quenched fluorescence, imaging, 24 h; in the data active = inhibition above about 50%, passing the limit was not always enough
Numbers stand for hits.

COc1ccc2nc(C)cc(SCC(=O)N/N=C/c3ccc(O)cc3O)c2c1 was read as Vif imaging inactive.
`CCCC(=O)NC(c1ccc(OC)cc1)c1c(O)ccc2ccccc12` (configuration not stated) gave Cneo AK release inactive, PGC1a acetyl inh inactive, PglD inh inactive, rRNA inh HTS -27, FGF22 binding inactive and Vif imaging inactive.
`c1cncc(CNc2ncnc3ccc(-c4cccnc4)cc23)c1` gave Cneo AK release inactive, PGC1a acetyl inh inactive, PglD inh inactive, rRNA inh HTS inactive, FGF22 binding 45 and Vif imaging inactive.
Screening COc1cc(C(=O)NNC(=O)/C=C/c2ccccc2)cc(OC)c1OC returned PGC1a acetyl inh inactive, rRNA inh HTS inactive, FGF22 binding inactive and Vif imaging inactive.
`COc1ccc2c3c(n(C)c2c1)[C@H](CO)N(CC1CC1)CC31CCN(C(=O)CN2CCOCC2)CC1` gave rRNA inh HTS inactive and FGF22 binding inactive.
Screening Cn1nc(C(=O)N2CCOCC2)c([N+](=O)[O-])c1C(=O)N1CCOCC1 returned rRNA inh HTS inactive, FGF22 binding 44.1 and Vif imaging inactive.
COc1ccc(-c2ccc3c(c2)O[C@@H](CN(C)CC2CC2)[C@@H](C)CN([C@H](C)CO)S3(=O)=O)cc1 was read as PGC1a acetyl inh inactive and rRNA inh HTS inactive.
COc1ccc2nc(NC(=O)Nc3ccccc3OC)sc2c1 was read as Cneo AK release inactive, PGC1a acetyl inh inactive, PglD inh inactive, rRNA inh HTS inactive, FGF22 binding inactive and Vif imaging inactive.
For CN(C)C(=O)C[C@@H]1CC[C@H]2[C@H](COc3ccc(NC(=O)c4cnccn4)cc3C(=O)N2C)O1 the results were Cneo AK release inactive, PGC1a acetyl inh inactive, PglD inh inactive, rRNA inh HTS inactive and FGF22 binding inactive.
COc1ccccc1/C=C1\SC(=S)N(CCC(=O)N2CCN(C)CC2)C1=O was read as Cneo AK release inactive, PGC1a acetyl inh inactive, PglD inh inactive, rRNA inh HTS -18.8, FGF22 binding inactive and Vif imaging inactive.
`COC(=O)c1cccc(NC(=O)CSc2nnc(-c3ccco3)o2)c1` gave Cneo AK release inactive, PGC1a acetyl inh inactive, PglD inh inactive, rRNA inh HTS inactive, FGF22 binding inactive and Vif imaging 58.
For CCCNC(=O)C[C@H]1CC[C@H]2[C@@H](COC[C@H](O)CN2C(=O)Nc2cccc(Cl)c2)O1 the results were Cneo AK release inactive, PGC1a acetyl inh inactive, PglD inh inactive, rRNA inh HTS inactive and FGF22 binding inactive.
Clc1ccc(-c2nc(NCCCN3CCOCC3)c3ccccc3n2)cc1 was read as Cneo AK release inactive, PGC1a acetyl inh inactive, PglD inh inactive, rRNA inh HTS -17, FGF22 binding inactive and Vif imaging inactive.
`CCOc1ccccc1NS(=O)(=O)c1ccc(Br)s1` gave Cneo AK release inactive, PglD inh inactive, rRNA inh HTS -21, FGF22 binding inactive and Vif imaging inactive.
Screening CCn1c(=O)cc(N2CCOCC2)[nH]c1=O returned rRNA inh HTS inactive, FGF22 binding 43.0 and Vif imaging inactive.
For COCCN(C(=O)CCC(=O)Nc1nccs1)C(C(=O)NC(C)(C)C)c1ccc(C)cc1 (configuration not stated) the results were Cneo AK release inactive, PglD inh inactive, rRNA inh HTS inactive, FGF22 binding inactive and Vif imaging 84.2.
COc1ccc(CC(=O)NCc2nnc(SCc3ccc(C)cc3)n2C)cc1 was read as FGF22 binding 43 and Vif imaging inactive.
Screening CCOCCCNC(=S)NCCNc1nc2ccc(C)cc2cc1C#N returned rRNA inh HTS inactive, FGF22 binding 44 and Vif imaging inactive.
For O=C(N/N=C\c1ccccc1OCc1ccccc1)c1ccco1 the results were rRNA inh HTS inactive, FGF22 binding 43.1 and Vif imaging inactive.
`COc1cccc(-c2ccc([C@@H]3[C@@H](CO)N4CCCCN(S(=O)(=O)c5cccs5)C[C@H]34)cc2)c1` gave Cneo AK release inactive, PGC1a acetyl inh inactive, PglD inh inactive, rRNA inh HTS inactive and FGF22 binding inactive.
For CC1(C(=O)NS(=O)(=O)c2cccc(F)c2)CCN1C(=O)C1(c2ccc(Cl)cc2)CCC1 (configuration not stated) the results were Cneo AK release inactive, PGC1a acetyl inh inactive, PglD inh inactive, rRNA inh HTS -16, FGF22 binding inactive and Vif imaging inactive.
`C[C@H]1CCCCO[C@H](CN(C)C)[C@@H](C)CN([C@@H](C)CO)C(=O)c2cc(NS(=O)(=O)c3cn(C)cn3)ccc2O1` gave Cneo AK release inactive, PGC1a acetyl inh inactive, PglD inh inactive, rRNA inh HTS inactive and FGF22 binding inactive.
`Cc1ccc2[nH]c(C(=O)N3CCCC(Nc4ccc(F)cc4)C3)cc2c1` (configuration not stated) gave Cneo AK release inactive, PGC1a acetyl inh inactive, PglD inh inactive, rRNA inh HTS -34, FGF22 binding inactive and Vif imaging inactive.
Screening C[C@@H]1CN([C@H](C)CO)C(=O)c2cc(NC(=O)c3ccncc3)ccc2O[C@@H]1CN(C)S(=O)(=O)c1cccs1 returned Cneo AK release inactive, PGC1a acetyl inh inactive, PglD inh inactive, rRNA inh HTS inactive and FGF22 binding inactive.
For CN(CCCC(=O)O)c1ccc(N=Nc2ccc([N+](=O)[O-])cc2)cc1 the results were rRNA inh HTS -31, FGF22 binding inactive and Vif imaging inactive.
CCCC#Cc1cnc2c(c1)C(=O)N([C@@H](C)CO)C[C@H](C)[C@H](CN(C)Cc1ccc3c(c1)OCO3)O2 was read as Cneo AK release inactive, PGC1a acetyl inh inactive, PglD inh inactive, rRNA inh HTS inactive and FGF22 binding inactive.
`CN(C)C(=O)c1cc(C(=O)c2ccccc2Cl)c[nH]1` gave PGC1a acetyl inh inactive, rRNA inh HTS inactive, FGF22 binding 43 and Vif imaging inactive.
For CC1(C)CC(N2CCN(c3ccccc3)CC2)=CC(=[N+]2CCCC2)C1 the results were Cneo AK release inactive, PGC1a acetyl inh inactive, PglD inh inactive and Vif imaging inactive.
Screening COc1ccccc1S(=O)(=O)N[C@H]1CC[C@H](CCNC(=O)C2CCC2)O[C@@H]1CO returned Cneo AK release inactive, PGC1a acetyl inh inactive, PglD inh inactive, rRNA inh HTS inactive and FGF22 binding inactive.

High-throughput results from PubChem.
